Screens (PubChem BioAssay)
ERAP1 HTS inh – human ERAP1 aminopeptidase inhibitors, primary screen, biochemical, single point, plate reader; Endoplasmic reticulum aminopeptidase 1 (Homo sapiens), Q9NZ08; recombinant ERAP1, Leu-AMC fluorescence, 60 min; inhibition, % at 10.7 µM; 340,000 compounds, 0.15% hits; AID 652197, 2013;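 active means mean replicate inhibition of at least 30%, or all replicates individually reaching that 30% level; inactive means mean below 30% and not every replicate reaching it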;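 further: 0% = neutral control wells and 100% = L-leucinethiol positive control wells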
AF4-AF9 inh – inhibitors of AF4 peptide binding to AF9, primary screen, biochemical, AlphaScreen, biotin-AF4 peptide, FLAG-AF9, single point; Protein AF-9 (Homo sapiens), P42568; inhibition, % at 10 µM; 350,000 compounds, 0.47% hits;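 active means every replicate reaching a set inhibition limit, whatever the replicate mean, cut at about 25% in these data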;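 further: 0% = plate neutral control median and 100% = total signal loss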
Target sequence (P42568 whole entry, looked up): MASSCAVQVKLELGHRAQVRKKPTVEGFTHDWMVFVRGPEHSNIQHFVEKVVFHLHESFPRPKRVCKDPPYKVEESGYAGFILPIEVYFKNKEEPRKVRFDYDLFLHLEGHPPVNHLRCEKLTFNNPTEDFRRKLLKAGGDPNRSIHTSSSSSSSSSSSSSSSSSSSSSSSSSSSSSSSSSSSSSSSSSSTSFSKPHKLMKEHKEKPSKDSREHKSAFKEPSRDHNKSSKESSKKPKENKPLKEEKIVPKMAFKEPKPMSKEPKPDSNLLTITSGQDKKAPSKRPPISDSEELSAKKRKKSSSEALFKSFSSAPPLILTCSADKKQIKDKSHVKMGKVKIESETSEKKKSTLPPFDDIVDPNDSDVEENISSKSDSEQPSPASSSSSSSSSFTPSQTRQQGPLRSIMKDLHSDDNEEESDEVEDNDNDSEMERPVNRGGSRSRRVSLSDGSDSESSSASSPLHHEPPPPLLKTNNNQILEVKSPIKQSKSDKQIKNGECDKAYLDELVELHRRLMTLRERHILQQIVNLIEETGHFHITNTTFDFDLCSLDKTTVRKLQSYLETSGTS
RAD52 inh – RAD52 DNA annealing inhibitors, primary screen, biochemical, FRET, single point, set 2; recombinant RAD52 DNA annealing, FRET fluorescence; inhibition, % at 18.7 µM; 360,000 compounds, 0.46% hits;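 active means every replicate showing at least 50% inhibition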
INS-1E GSIS act – GLuc luminescence reporter in INS-1E cells, primary screen for activators of glucose-dependent secretion of insulin. 370,000 compounds, 0.61% hits. AID 743287, 2014. activation, % at 16.6 µM. INS-1E GLuc reporter insulin secretion, 2-3 h;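 active means lowest replicate activation of at least 40%, so every replicate reaches that level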;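 further: 0% = median of neutral control wells and 100% = median of IBMX positive control wells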
S100A4 MyoIIA – inhibitors of S100A4-myosin IIA peptide binding, primary screen, biochemical, fluorescence polarization, TAMRA-MyoIIA peptide. Protein S100-A4 (Homo sapiens), P26447. inhibition, % at 10.7 µM. 360,000 compounds, 0.14% hits;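 active means mean inhibition of at least 70% across replicates, with every replicate also reaching that level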
Target sequence (P26447 whole entry, looked up): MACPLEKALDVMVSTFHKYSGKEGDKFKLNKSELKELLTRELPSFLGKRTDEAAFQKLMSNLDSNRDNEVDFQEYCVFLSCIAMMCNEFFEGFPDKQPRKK
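Material: S100A4 monomer (human). Medium: Calcium-containing HEPES buffer, pH 7.2. Probe or stimulus: labelled myosin peptide probe, 5 nM. Compound dosing: one concentration per compound. Timing: polarization read 5 min after assay mix addition, stable 5–60 min. Benchmarks: DMSO as neutral control, TFP as positive control.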
Active calls of the source: *; i = inactive; ? = inconclusive; . = not tested or not shown; + = active, no number; ! = a repeat was not active. A selection: hits, their analogues and other compounds. The true share with any hit is near 1.5%.

SMILES | ERAP1 HTS inh | AF4-AF9 inh | RAD52 inh | INS-1E GSIS act | S100A4 MyoIIA
CCCCNc1cc(Cl)nc(N)n1 | 2 | -3 | -26 | 58* | 7
O=C(Nc1cc(F)ccc1F)N1CC(=O)N2[C@H](CO)[C@@H](c3ccc(/C=C/c4ccccc4)cc3)[C@@H]2C1 | -4 | 5 | -13 | -16 | 31
Cc1cc(NC(=O)COC(=O)c2oc3c(ccc4ccccc43)c2C)no1 | -1 | 1 | -14 | 43* | 1
CCCNC(=O)N1C[C@H](O)COC[C@@H]2O[C@@H](CC(=O)NCCCN3CCOCC3)CC[C@H]21 | -6 | -9 | 6 | 2 | 107*!
O=C(Nc1ccc(C(F)(F)F)cc1)N1C[C@@H]2N[C@H](C1)C2c1ccc(/C=C/c2ccccc2)cc1 (stereo not given in full) | 2 | -4 | 65* | + | -10
CCOC(=O)N1CCN(c2nc(-c3cccs3)nc3ccccc23)CC1 | 5 | 1 | -14 | 3 | -1
CC(C)/C=C1\CC/C(=C\c2ccc(N(C)C)cc2)C1=O | 0 | 0 | -120 | . | -33
O=C1c2ccccc2C(=O)c2c1cccc2N1CCCC1 | -2 | 40* | 8 | . | 0
COc1ccc(NC(=O)Nc2ccc3c(c2)C(=O)N([C@H](C)CO)C[C@H](C)[C@@H](CN(C)Cc2ccccc2)O3)cc1 | 1 | 0 | 3 | 2 | -4
O=S(=O)(c1ccccc1)N1CC2(C1)[C@@H](c1ccccc1)[C@@H](CO)N2CC1CC1 | . | . | . | -15 | .
COc1ccc2c3c([nH]c2c1)[C@H](CO)N(C(=O)CN(C)C)CC31CN(CC2CCCC2)C1 | 1 | 15 | 49 | 13 | 15
Cc1ccc(-c2ccc(C3[C@@H]4CN(S(=O)(=O)c5cccc(C)c5)C[C@H]3N4)cc2)cc1 (stereo not given in full) | . | -3 | 98* | . | 11
CN(C(=O)c1ccc(C#N)cc1)c1nnc(-c2cnccn2)s1 | . | . | -16 | 46* | 1
CO[C@@H]1CN(C)C(=O)c2ccc(NC(=O)c3nc4ccccc4s3)cc2OC[C@@H](C)N(Cc2cncnc2)C[C@@H]1C | . | . | . | -12 | .
O=C(C[C@H]1CC[C@H]2NC[C@H](O)COC[C@@H]2O1)NCCN1CCCCC1 | 0 | 1 | 11 | 8 | 115*
O=C(O)C[C@H]1C[C@@H]2c3cc(NS(=O)(=O)c4ccccc4)ccc3O[C@@H]2[C@H](CO)O1 | -3 | 0 | -39 | 1 | -2
CCCC#Cc1ccc([C@H]2[C@H](CO)N3C(=O)CN(C(=O)c4ccccc4)C[C@@H]23)cc1 | -1 | 0 | 0 | -6 | 21
COc1ccc(CNCCC(c2ccc(OC)cc2)c2ccccc2OC)cc1 (stereo not given) | 1 | 6 | -29 | -23 | 2
Cc1ccc(NC(=O)CCC(=O)NNC(=O)COc2ccccc2)c(C)c1 | 1 | 5 | -4 | . | -6
CCN1C(=O)CS/C1=N\S(=O)(=O)c1ccc(Cl)cc1 | -1 | -1 | -16 | -1 | 0
Fc1ccc(-c2cc(C(F)(F)F)nc(-n3cc(Cl)cn3)n2)cc1 | . | 2 | -4 | 17 | -4
CSc1nc(N2CCOCC2)c2sccc2n1 | -2 | -5 | -1 | 76* | -21
N#Cc1cccc(-c2ccc(C3[C@@H]4CN(C(=O)C5CC5)C[C@H]3N4)cc2)c1 (stereo not given in full) | -3 | -6 | 0 | -24 | 3
COC(=O)Cc1[nH]nc2c1C(c1ccc(O)c(OC)c1)C(C#N)=C(N)O2 (stereo not given) | -2 | 30* | -23 | -5 | -4
COc1ccc(N2c3ccccc3CN(Cc3ccccc3)[C@@H](C)[C@H]2Cc2c(C)cccc2C)cc1 | . | 2 | 1 | 1 | 1
SMILES | ERAP1 HTS inh | AF4-AF9 inh | RAD52 inh | INS-1E GSIS act | S100A4 MyoIIA
Cc1nc2ccc(NC(=O)c3ccccc3)cc2s1 | 2 | -1 | -222 | -14 | 0
CN(C)CC/C=C1/c2cc(F)ccc2Sc2ccc(Cl)cc21 | 4 | 37* | 47 | -23 | -1
C[C@@H]1CN([C@@H](C)CO)S(=O)(=O)c2ccc(-c3ccccc3)cc2O[C@H]1CN(C)C(=O)C1CCC1 | . | . | . | -17 | .
CC(=O)N1CC2(C1)[C@@H](c1ccccc1)[C@@H](CO)N2Cc1cccc(Cl)c1 | 0 | 1 | -1 | -9 | -2
F[B-](F)(F)COCc1ccccc1Br | 0 | -2 | -25 | 56* | 1
CO[C@H]1CN(C)C(=O)c2cc(NC(=O)Nc3cc(Cl)cc(Cl)c3)ccc2OC[C@@H](C)NC[C@@H]1C | . | . | 59* | 4 | .
COc1ccccc1CCn1cnc(-c2ccccc2OC)c1CC(C)C | 7 | ? | 2 | 65* | 1
CC(=O)Nc1ccc(C(=O)CCl)cc1 | 2 | . | -10 | 6 | 94*
CC1(C)NC(=O)N(CC(=O)OCC(=O)NC(=O)c2ccccc2)C1=O | 64* | 1 | -16 | 5 | -3
C=C1N(C)c2cc([N+](=O)[O-])c(N)cc2C1(C)C | 3 | 47* | 0 | -16 | -7
CCOC(=O)c1sc2ncn(/N=C/c3ccc(O)cc3)c(=O)c2c1C | 3 | -7 | 16 | 3 | -3
O=C(C[C@H]1C=C[C@@H](NS(=O)(=O)c2ccc(F)cc2)[C@H](CO)O1)NCCN1CCCCC1 | 0 | -1 | 0 | 14 | -4
CCCCCCCCn1c2c(c(=N)c3ccccc31)CCC2 | 9 | 14 | 43 | 59 | -2
C[C@H]1C/C=C\C[C@@H](c2ccc3c(c2)OCO3)NC(=O)[C@H](c2ccccc2)CC(=O)N1 | . | . | . | -3 | .
CC1CCN(S(=O)(=O)c2ccc(C(=O)OCc3ccc4c(c3)OCO4)cc2)CC1 | . | . | . | 142* | .
COc1cccc(-c2ccc(C3[C@@H]4CN(C(=O)c5ccc(F)cc5)C[C@H]3N4)cc2)c1 (stereo not given in full) | 1 | 4 | 52* | 15 | 3
Cc1ccc(S(=O)(=O)N(C)C[C@@H]2Oc3ccc(NC(=O)NC(C)C)cc3CC(=O)N([C@@H](C)CO)C[C@@H]2C)cc1 | 2 | 1 | 5 | 0 | 10
COc1ccc(NC(=O)Nc2ccc3c(c2)C(=O)N([C@@H](C)CO)C[C@H](C)[C@H](CN(C)S(=O)(=O)c2ccc(F)cc2)OCCCC[C@@H](C)O3)cc1 | 3 | 1 | 0 | 24 | 7
C[C@@H]1CN([C@@H](C)CO)C(=O)c2cc(N(C)C)ccc2O[C@@H]1CN(C)Cc1ccccc1 | 0 | 3 | 4 | 12 | -10
C[C@H](CO)N1C[C@H](C)[C@@H](CN(C)Cc2ccncc2)Oc2c(NC(=O)Cn3cnnn3)cccc2C1=O | . | . | . | 6 | .
CC(=O)c1cc2c(cc1NC(=O)c1cc(C)nn1-c1ccccc1)OCO2 | -3 | 34* | -9 | . | -3
CCCC#Cc1ccc2c(c1)[C@H]1[C@H](CCN1S(=O)(=O)c1ccc(F)cc1)[C@@H](CO)N2 | . | . | . | -16 | .
CCOC(=O)COc1nc2ccc(Br)cc2c(-c2ccccc2)c1C(C)=O | 1 | -1 | 4 | 8 | -2
O=C(Cn1nnc(-c2ccccc2)n1)N=Nc1c(O)[nH]c2ccccc12 | . | . | . | 93* | .
